SMILES strings stand for the structures. Active and inactive are the calls of the source. No cut-off for these calls is given here.

For assay [1], the species on record is Cavia porcellus. The assay is described as follows: Agonist activity at muscarinic acetylcholine receptor in guinea pig ileum assessed as muscle contraction at 2.5 to 10 ng/ml relative to acetylcholine.
The species entered for assay [2] is Cavia porcellus. The assay is described as follows: […] at muscarinic acetylcholine receptor in guinea pig ileum assessed as muscle contraction in presence of 0.2 mg/l atropine sulfate. Format: tissue-based. The gist of the method: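 Contractions of a guinea pig ileum segment (animals 300-600 g, tissue taken just before the ileocecal valve) were evoked by added drug. Atropine sulfate was present at 0.2 mg/l to test antagonism of the responses.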

In assay [3] the test system is Canis familiaris. The assay is described as follows: Decrease in blood pressure in dog at 1 to 4 ug/kg relative to acetylcholine.
The test system of assay [4] is Canis familiaris. The assay is described as follows: Increase in blood pressure in atropine sulfate-pretreated anesthetized dog at 0.3 to 0.6 mg/kg relative to acetylcholine. Format: functional, Canis lupus familiaris. The following applies: dose mg/kg 0.3-0.6. The gist of the method: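 Dogs were pretreated with atropine sulfate (0.5 mg/kg) and given compounds or acetylcholine at 0.3 and 0.6 mg/kg, rapidly into the right femoral vein in randomized order. Pressor responses were recorded from the left femoral artery by transducer. Relative potencies with 95% confidence intervals were calculated by Finney's method on molar cation amounts.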

The subject of assay [5] is Canis familiaris. The assay is described as follows: Increase in blood pressure in hexamethonium bromide-pretreated anesthetized dog at 0.3 to 0.6 mg/kg. Format: functional, organism-based. The following applies: Canis lupus familiaris. In outline:
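In atropine sulfate-pretreated (0.5 mg/kg) anesthetized dogs, compounds were given intravenously at 0.3 and 0.6 mg/kg. Femoral arterial pressor responses were measured after pretreatment with hexamethonium bromide, 10 mg/kg, given intravenously.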

Assay [6] concerns Canis familiaris. The assay is described as follows: Increase in blood pressure in dog at 0.2 mg/kg. It is filed as functional, organism-based. Details: dose 0.2 mg/kg. Conditions: Canis lupus familiaris. The gist of the method: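 Dogs anesthetized with barbital sodium (250 mg/kg) and pretreated with atropine sulfate (0.5 mg/kg). Agents given rapidly into the right femoral vein in randomized order. Left femoral arterial pressure recorded by transducer. Pressor responses were also tested after intravenous hexamethonium bromide pretreatment (10 mg/kg). Potency is relative to acetylcholine, computed on molar cation amounts by Finney's method with 95% confidence intervals.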

Assay [7] has as its system Canis familiaris. Briefly: Increase in blood pressure in atropine sulfate-pretreated anesthetized dog at 2 mg/kg. The arrangement: dose 2 mg/kg. Conditions: Canis lupus familiaris. It is filed as functional, organism-based.

Consider `CCOCC[N+](C)(C)C.[I-]`, for which the fold change (FC) in assay [1] worked out at 0.15; in assay [3], 1.03; in assay [4], 0.9. The outcome in assay [2] and in assay [5] was inactive.
As for `C=COCC[N+](C)(C)C.[I-]`, the fold change (FC) stood at 0.09 in assay [1], 1.13 in assay [3] and 1.93 in assay [4]. Also, the result in assay [2] and in assay [5] was inactive.
For the molecule `CN1C2CCC1CC(OC(=O)C(CO)c1ccccc1)C2` (centres undefined), in assay [6], the outcome was Active.
As to `C=COCC(C)[N+](C)(C)C.[I-]` (racemic), the fold change (FC) came to 0.001 in assay [1], 0.06 in assay [3] and 3.74 in assay [4]. For the same molecule, the outcome in assay [2] and in assay [5] was inactive.
Consider `C=COC(C)C[N+](C)(C)C.[I-]` (racemic), for which the fold change (FC) was 0.02 in assay [1] and 0.74 in assay [3]. For the same molecule, the result in assay [2] and in assay [7] was inactive.
As for `CCOCC(C)[N+](C)(C)C.[I-]` (racemic), the figures for the fold change (FC) in assay [1], in assay [3] and in assay [4] were 0.003, 0.08 and 1.13, respectively. In addition, the outcome in assay [2] and in assay [5] was inactive.
As for `CCOC(C)C[N+](C)(C)C.[I-]` (racemic), the figures for the fold change (FC) in assay [1] and in assay [3] were 0.03 and 0.64, respectively. In addition, the result in assay [2] and in assay [7] was inactive.

Values taken from ChEMBL document CHEMBL3272346, “Vinyl ethers of choline and congeners” (1976).
